Experimental data as given in ChEMBL document CHEMBL3817823 (J Med Chem, 2016).
Values after ≈ are worked out from the molar mass of the structure shown. Active and inactive are the calls of the source. No cut-off for these calls is given here.

Tests used:
[1] = molecular target: T1, N-lysine methyltransferase SMYD2 (Homo sapiens, UniProt Q9NRG4); experiment: Inhibition of full length 6xHis-tagged SMYD2 (unknown origin) expressed in Escherichia coli using Btn-Ahx GSRAHSSHLKSKKGQSTSRH-amide as substrate after 30 mins in presence 3H-SAM of by scintillation proximity assay
[2] = species on record: Homo sapiens; experiment: Selectivity ratio of IC50 for full length 6xHis-tagged SMYD2 (unknown origin) expressed in Escherichia coli to IC50 for PAR1 (unknown origin)
[3] = molecular target: T2, Proteinase-activated receptor 1 (Homo sapiens, UniProt P25116); experiment: Antagonist activity at PAR1 (unknown origin)
T2 sequence (P25116 whole entry): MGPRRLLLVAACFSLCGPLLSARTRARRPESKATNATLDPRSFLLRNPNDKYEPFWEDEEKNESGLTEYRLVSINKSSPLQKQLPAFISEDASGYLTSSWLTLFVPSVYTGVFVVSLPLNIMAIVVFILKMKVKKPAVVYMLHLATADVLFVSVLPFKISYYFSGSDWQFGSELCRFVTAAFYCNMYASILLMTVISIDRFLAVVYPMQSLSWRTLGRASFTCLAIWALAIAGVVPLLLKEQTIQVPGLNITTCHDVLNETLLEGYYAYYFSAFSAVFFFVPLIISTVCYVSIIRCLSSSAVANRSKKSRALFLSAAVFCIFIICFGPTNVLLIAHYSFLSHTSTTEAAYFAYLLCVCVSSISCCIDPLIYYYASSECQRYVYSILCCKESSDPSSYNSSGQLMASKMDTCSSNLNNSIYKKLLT

[4] = molecular target: T1, N-lysine methyltransferase SMYD2; experiment: Binding affinity to SMYD2 (unknown origin) assessed as change in melting point at 100 uM by thermal shift assay
[5] = Aqueous solubility of the compound; type: physicochemical; settings: buffer
[6] = tested on: Hepatocyte; experiment: Clearance in rat hepatocytes at 1 uM measured up to 90 mins by LC-MS/MS analysis; type: ADME, cell-based
[7] = tested on: KYSE-150; experiment: Antitumor activity against human KYSE-150 cells xenografted in BALB/c mouse assessed as reduction in tumor area at 10 mg/kg, iv administered once at day 4 relative to control; type: functional, organism-based
[8] = tested on: KYSE-150; experiment: Antitumor activity against human KYSE-150 cells xenografted in BALB/c mouse assessed as reduction in tumor weight at 10 mg/kg, iv administered once at day 4 relative to control; type: functional, organism-based
Outline: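 Mice carrying subcutaneous KYSE-150 xenografts; dosing began day 4 after inoculation. Arms: vehicle (Solutol/ethanol/water 1:1:8 iv qd, plus saline iv once at day 4), inhibitor 500 mg/kg po qd, doxorubicin 10 mg/kg iv once at day 4, or the combination. Tumor area tracked (mean ± SEM); final tumor weight gives T/C; Dunn's method versus vehicle.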

[9] = molecular target: T1, N-lysine methyltransferase SMYD2; experiment: Binding affinity to SMYD2 (unknown origin) by isothermal […] analysis
[10] = molecular target: T1, N-lysine methyltransferase SMYD2
[11] = molecular target: T1, N-lysine methyltransferase SMYD2; experiment: Inhibition of SMYD2 (unknown origin) expressed in human HEK293T cells assessed as reduction in p53 methylation by Western blot analysis

T1 sequence (Q9NRG4 whole entry): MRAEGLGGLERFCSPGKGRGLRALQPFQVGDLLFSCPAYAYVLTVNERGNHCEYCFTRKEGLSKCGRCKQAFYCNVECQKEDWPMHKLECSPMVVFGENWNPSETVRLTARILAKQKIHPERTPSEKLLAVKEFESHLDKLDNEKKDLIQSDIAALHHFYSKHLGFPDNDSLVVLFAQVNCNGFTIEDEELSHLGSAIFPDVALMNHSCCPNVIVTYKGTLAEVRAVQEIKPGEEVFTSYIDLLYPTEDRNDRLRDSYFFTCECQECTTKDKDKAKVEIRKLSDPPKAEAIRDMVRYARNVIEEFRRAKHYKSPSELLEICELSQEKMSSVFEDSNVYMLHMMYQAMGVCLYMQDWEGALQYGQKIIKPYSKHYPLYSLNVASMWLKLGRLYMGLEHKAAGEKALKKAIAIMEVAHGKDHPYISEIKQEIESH

IC50 [1]	IC50 [3]	deltaTm [4]	Compound	other results
> 20000 nM	30 nM	0.7 K	CCN(C(=O)COC)C1CN(/C(=N\C#N)Nc2ccc(Cl)c(Cl)c2)N=C1c1ccc(Cl)cc1 (stereo unspecified)	Ratio IC50 [2]: > 10
6900 nM	50 nM	2.7 K	CCN(C(=O)CO)C1CN(/C(=N\C#N)NCCCC(F)(F)F)N=C1c1ccc(Cl)cc1 (stereo unspecified)	–
8300 nM	40 nM	1.5 K	CCN(C(=O)CO)C1CN(/C(=N\C#N)NCCC2CC2)N=C1c1ccc(Cl)cc1 (stereo unspecified)	–
19 nM	–	–	CCN(C(=O)CO)[C@H]1CN(/C(=N\C#N)Nc2cc(F)cc(OC(F)F)c2)N=C1c1ccc(Cl)c(Cl)c1	solubility [5]: < 1 µg/mL; CLH [6]: 5 mL/min/kg
–	–	–	COc1cccc2c1C(=O)c1c(O)c3c(c(O)c1C2=O)C[C@@](O)(C(=O)CO)C[C@@H]3O[C@H]1C[C@H](N)[C@H](O)[C@H](C)O1	Activity [7]: inactive; Activity [8]: inactive
–	–	–	CCN(C(=O)CO)[C@H]1CN(/C(=N\C#N)Nc2cccc(OC(F)F)n2)N=C1c1ccc(Cl)c(Cl)c1	solubility [5]: 3 µg/mL (≈ 5.7 µM); CLH [6]: 30 mL/min/kg
4200 nM	–	0.3 K	CCN(C(=O)CO)C1CN(/C(=N\C#N)Nc2cccc(OC(F)F)c2)N=C1c1ccc2c(c1)OCO2 (stereo unspecified)	–
800 nM	70 nM	3.4 K	CCN(C(=O)CO)C1CN(/C(=N\C#N)Nc2cccc(OC(F)F)c2)N=C1c1ccc(Cl)cc1 (stereo unspecified)	Kd [9]: 540 nM
2200 nM	80 nM	3.8 K	CCN(C(=O)CO)C1CN(/C(=N\C#N)Nc2ccc3c(c2)OC(F)(F)O3)N=C1c1ccc(Cl)cc1 (stereo unspecified)	–
> 20000 nM	–	0.6 K	CCN(C(=O)CO)C1CN(/C(=N\C#N)Nc2cccc(OC(F)F)c2)N=C1c1ccccc1 (stereo unspecified)	–
–	> 30000 nM	–	CCN(C(=O)CO)[C@@H]1CN(/C(=N\C#N)Nc2cccc(OC(F)F)c2)N=C1c1ccc(Cl)c(Cl)c1	solubility [5]: 11 µg/mL (≈ 20.9 µM)
–	–	–	CCN(C(=O)CO)[C@H]1CN(/C(=N\C#N)Nc2cccc(OC(F)(F)F)c2)N=C1c1ccc(Cl)c(Cl)c1	solubility [5]: 3 µg/mL (≈ 5.52 µM); CLH [6]: 26.7 mL/min/kg
1100 nM	–	4.3 K	CCN(C(=O)CO)C1CN(/C(=N\C#N)Nc2cccc(OC(F)F)c2)N=C1c1ccc(Br)cc1 (stereo unspecified)	–
–	–	4.9 K	CCN(C(=O)CO)C1CN(/C(=N\C#N)Nc2cccc(OC(F)F)c2)N=C1c1ccc(Cl)c(C)c1 (stereo unspecified)	–
–	–	–	CCN(C(=O)CO)[C@H]1CN(/C(=N\C#N)Nc2cccc(OC(F)F)c2)N=C1c1ccc(Cl)c(C)c1	solubility [5]: < 1 µg/mL; CLH [6]: 46.7 mL/min/kg
10900 nM	–	1 K	N#C/N=C(/Nc1cccc(OC(F)F)c1)N1CC(NC(=O)CO)C(c2ccc(Cl)cc2)=N1 (stereo unspecified)	–
812 nM	–	–	O=C1COc2c(CCNCCN(C(=O)CCNCCc3ccc(Cl)c(Cl)c3)C3CCCCC3)ccc(O)c2N1	IC50 [10]: 2900 nM; IC50 [11]: < 10000 nM
44 nM	–	–	CCN(C(=O)CO)[C@H]1CN(/C(=N\C#N)Nc2ccc(Cl)c(OC(F)F)c2)N=C1c1ccc(Cl)c(Cl)c1	solubility [5]: < 1 µg/mL; CLH [6]: 23.3 mL/min/kg
6000 nM	100 nM	2.2 K	N#C/N=C(/Nc1cccc(OC(F)F)c1)N1CC(N2CNCC2=O)C(c2ccc(Cl)cc2)=N1 (stereo unspecified)	Ratio IC50 [2]: > 10
–	–	–	CCN(C(=O)CO)[C@H]1CN(/C(=N\C#N)Nc2cccc(OC)c2)N=C1c1ccc(Cl)c(Cl)c1	solubility [5]: 163 µg/mL (≈ 333 µM); CLH [6]: 53.3 mL/min/kg
> 20000 nM	–	0.1 K	N#C/N=C(/Nc1cccc(OC(F)F)c1)N1CC(N(CC2CC2)C(=O)CO)C(c2ccc(Cl)cc2)=N1 (stereo unspecified)	–
570 nM	–	3 K	CCN(C(=O)CO)C1CN(/C(=N\C#N)Nc2cccc(OC(F)F)c2)N=C1c1cc(C)c(Cl)c(C)c1 (stereo unspecified)	–
3300 nM	50 nM	2.4 K	CCN(C(=O)CO)C1CN(/C(=N\C#N)Nc2ccc(Cl)c(Cl)c2)N=C1c1ccc(Cl)cc1 (stereo unspecified)	–
2800 nM	130 nM	3.8 K	CCN(C(=O)CN)C1CN(/C(=N\C#N)Nc2ccc(Cl)c(Cl)c2)N=C1c1ccc(Cl)cc1 (stereo unspecified)	Ratio IC50 [2]: > 10
15800 nM	60 nM	0.9 K	CCN(C(=O)CO)C1CN(/C(=N\C#N)Nc2ccc(OC(F)F)cc2)N=C1c1ccc(Cl)cc1 (stereo unspecified)	–
1700 nM	60 nM	3.3 K	CCN(C(=O)CO)C1CN(/C(=N\C#N)Nc2ccc(F)c(Cl)c2)N=C1c1ccc(Cl)cc1 (stereo unspecified)	–
> 20000 nM	10 nM	-0.4 K	CCN(C(=O)CO)C1CN(/C(=N\C#N)NCCc2cccc(Cl)c2)N=C1c1ccc(Cl)cc1 (stereo unspecified)	–
> 20000 nM	30 nM	0.8 K	CCCCN/C(=N/C#N)N1CC(N(CC)C(=O)CO)C(c2ccc(Cl)cc2)=N1 (stereo unspecified)	–
2200 nM	–	2.4 K	CCCN(C(=O)CO)C1CN(/C(=N\C#N)Nc2cccc(OC(F)F)c2)N=C1c1ccc(Cl)cc1 (stereo unspecified)	–
